ChEMBL document CHEMBL2046333, “Antiprotozoal and antimicrobial compounds from the plant pathogen Septoria pistaciarum” (J Nat Prod, 2012)
In brackets after ≈: the same amount, converted by molar mass. Activity calls are given as the source filed them. The calls are words filed in the database; no cut-off is given here.

What was measured:
[1] = Selectivity index, ratio of IC50 for african green monkey Vero cells to IC50 for chloroquine-resistant Plasmodium falciparum W2; type: toxicity, cell-based; conditions: read-out: Ratio IC50
In short: (§1)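 Selectivity index is the IC50 for Vero-cell cytotoxicity (Neutral Red viability) divided by the IC50 against P. falciparum D6 or W2 (from dose-response curves).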

[2] = Selectivity index, ratio of IC50 for african green monkey Vero cells to IC50 for chloroquine-sensitive Plasmodium falciparum D6; type: toxicity, cell-based; conditions: read-out: Ratio IC50; in short: as §1
[3] = tested on: Plasmodium falciparum; test: Antimalarial activity against chloroquine-sensitive Plasmodium falciparum D6 infected in RBC assessed as parasite LDH activity after 72 hrs; type: functional, organism-based; conditions: D6, 72 h
[4] = tested on: BT-549; test: Cytotoxicity against human BT549 cells assessed as viable cells by neutral red dye method; type: functional, cell-based
[5] = tested on: SK-OV-3; test: Cytotoxicity against human SKOV3 cells assessed as viable cells by neutral red dye method; type: functional, cell-based
[6] = tested on: KB; test: Cytotoxicity against human KB cells assessed as viable cells by neutral red dye method; type: functional, cell-based
[7] = tested on: SK-MEL; test: Cytotoxicity against human SK-MEL cells assessed as viable cells by neutral red dye method; type: functional, cell-based
[8] = Cytotoxicity against pig LLC-PK11 cells assessed as viable cells by neutral red dye method; type: cell-based; conditions: Sus scrofa
[9] = tested on: Lactuca sativa; test: Phytotoxic activity against Lactuca sativa cv. L. at 1.62 mM; type: functional, organism-based
In short: (§2)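 Compound (1 mg) dissolved in 100 μL acetone; 20 μL spotted on filter paper, air-dried 30 min. Paper placed in well, 200 μL water added. Bentgrass (Agrostis stolonifera) or lettuce (Lactuca sativa cv. L., Iceberg) seeds used. Solvent controls treated identically. Growth scored visually from 0 (no effect) to 5 (no growth).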

[10] = tested on: Plasmodium falciparum; test: Antimalarial activity against chloroquine-resistant Plasmodium falciparum W2 infected in RBC assessed as parasite LDH activity after 72 hrs; type: functional, organism-based; conditions: W2, 72 h
[11] = tested on: Leishmania donovani; test: Antileishmanial activity against Leishmania donovani promastigotes; type: functional, organism-based
In short: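 Compounds were tested in vitro on cultured L. donovani promastigotes, with pentamidine and amphotericin B as standard controls. IC50 and IC90 (50% and 90% growth inhibition) were computed from growth-inhibition curves.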

[12] = tested on: Vero; test: Cytotoxicity against african green monkey Vero cells; type: cell-based, Chlorocebus sabaeus
In short: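 Mammalian cells (Vero, LLC-PK11, SK-MEL, KB, BT-549, SK-OV-3) exposed to compound; viable cells counted by Neutral Red dye uptake; IC50 taken from dose-response curves.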

[13] = tested on: Agrostis stolonifera; test: Phytotoxic activity against Agrostis stolonifera at 1.62 mM; type: functional, organism-based; in short: as §2
[14] = tested on: Nakaseomyces glabratus; test: Antifungal activity against Candida glabrata ATCC 90030 by broth dilution method; type: functional, organism-based
In short: (§3)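 Broth dilution run as a modified CLSI susceptibility method. Amphotericin B was included as the antifungal drug control in each assay.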

[15] = tested on: Candida albicans; test: Antifungal activity against Candida albicans ATCC 90028 by broth dilution method; type: functional, organism-based; in short: as §3
[16] = tested on: Pichia kudriavzevii; test: Antifungal activity against Candida krusei ATCC 6258 by broth dilution method; type: functional, organism-based; in short: as §3
[17] = tested on: Cryptococcus neoformans; test: Antifungal activity against Cryptococcus neoformans ATCC 90113 by broth dilution method; type: functional, organism-based; in short: as §3
[18] = tested on: Aspergillus fumigatus; test: Antifungal activity against Aspergillus fumigatus ATCC 90906 by broth dilution method; type: functional, organism-based; in short: as §3
[19] = tested on: Agrostis stolonifera; test: Phytotoxic activity against Agrostis stolonifera at 1.87 mM; type: functional, organism-based
In short: (§4)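 Seeds were bentgrass (Agrostis stolonifera) and lettuce (cv. Iceberg), in multiwell plates. Compound was dissolved at 1 mg per 100 μL acetone, and a 20 μL aliquot was dried onto filter paper for 30 min under airflow. Water was then added. Acetone solvent controls were handled identically. Growth was scored visually from 0 (no effect) to 5 (no growth).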

[20] = tested on: Staphylococcus aureus; test: Antimicrobial activity against methicillin-sensitive Staphylococcus aureus ATCC 29213 by CLSI M7-A5 method; type: functional
[21] = tested on: Lactuca sativa; test: Phytotoxic activity against Lactuca sativa cv. L. at 1.87 mM; type: functional, organism-based; in short: as §4
[22] = tested on: Staphylococcus aureus; test: Antimicrobial activity against methicillin-resistant Staphylococcus aureus ATCC 33591 by CLSI M7-A5 method; type: functional
[23] = tested on: Lactuca sativa; test: Phytotoxic activity against Lactuca sativa cv. L. at 1.73 mM; type: functional, organism-based; in short: as §2
[24] = tested on: Agrostis stolonifera; test: Phytotoxic activity against Agrostis stolonifera at 1.73 mM; type: functional, organism-based; in short: as §2
[25] = Chlorocebus sabaeus, Vero, read-out: IC50

Structure (SMILES)	selectivity ratio [1]	selectivity ratio [2]	IC50 [3] [µM]	IC50 [4] [µM]	IC50 [5] [µM]	IC50 [6] [µM]	IC50 [7] [µM]	IC50 [8] [µM]	IC50 [10] [µM]	IC50 [11] [µM]	IC90 [11] [µM]	IC50 [12, 25] [µM]	IC50 ([12]; vero)	other results
COc1c(C[C@@H](C)OC(C)=O)c2c3c(C[C@@H](C)OC(C)=O)c(OC)c(=O)c4c(O)cc5c(c6c(cc(O)c(c1=O)c62)OCO5)c43	2.3	1.6	2.75	8.7	4.8	8.7	4.9	9.4	1.94	3.1	9.7	4.53	–	Activity [9]: Active; Activity [13]: Active
C[C@@H]1[C@H](O)[C@@H](C)/C=C/C=C/C=C/C=C/C=C/C=C/C=C/[C@H](O[C@@H]2O[C@H](C)[C@@H](O)[C@H](N)[C@@H]2O)C[C@@H]2O[C@](O)(C[C@@H](O)C[C@@H](O)[C@H](O)CC[C@@H](O)C[C@@H](O)CC(=O)O[C@H]1C)C[C@H](O)[C@H]2C(=O)O [AMPHOTERICIN B]	–	–	–	–	–	–	–	–	–	0.18	0.38	–	–	–
CC[C@@H](C)[C@H]1O[C@@H](c2c(OC)c(-c3ccccc3)c[n+]([O-])c2OC)[C@H](C)C[C@@H]1C	> 1.2	> 1.1	6.76	–	–	–	–	–	6.51	–	–	–	Non-toxic	–
C[C@@H]1CC[C@H]2[C@@H](C)C(=O)O[C@@H]3O[C@@]4(C)CC[C@@H]1[C@]32OO4 [ARTEMISININ]	–	–	0.02	–	–	–	–	–	–	–	–	–	Non-toxic	–
CC[C@@H](C)[C@H]1O[C@@H](c2c(O)c(-c3ccccc3)cn(O)c2=O)[C@H](C)C[C@@H]1C [SEPTORIAMYCIN A]	–	–	–	–	–	–	–	–	–	0.11	0.29	–	–	Activity [14]: Active; Activity [15]: Active; Activity [16]: Active; Activity [17]: Active; Activity [18]: Active
COc1c(C[C@@H](C)O)c2c3c(C[C@@H](C)O)c(OC)c(=O)c4c(O)cc5c(c6c(cc(O)c(c1=O)c62)OCO5)c43	3.2	4.8	1.08	10.8	3.7	7.1	3.6	3.9	1.62	1.14	2.81	5.24	–	Activity [19]: Active; MIC [20]: 4.7 µM (≈ 2.51 µg/mL); Activity [21]: Active; MIC [22]: 9.4 µM (≈ 5.02 µg/mL)
N=C(N)c1ccc(OCCCCCOc2ccc(C(=N)N)cc2)cc1 [PENTAMIDINE]	–	–	–	–	–	–	–	–	–	2.9	5.58	–	–	–
CCN(CC)CCCC(C)Nc1ccnc2cc(Cl)ccc12 (configuration not stated) [CHLOROQUINE]	–	–	–	–	–	–	–	–	–	–	–	–	Non-toxic	–
COc1c(C[C@@H](C)OC(C)=O)c2c3c(C[C@@H](C)O)c(OC)c(=O)c4c(O)cc5c(c6c(cc(O)c(c1=O)c62)OCO5)c43	1.7	1.9	2.78	8.6	4	8.5	3.8	10.1	3.12	1.7	–	5.21	–	Activity [23]: Active; Activity [24]: Active
